Laboratory results from ChEMBL document CHEMBL1255506, “Discovery of quinolines as selective glucocorticoid receptor agonists” (Bioorg Med Chem Lett, 2010).

Assays:
Glucocorticoid receptor [1] = molecular target: T1, Glucocorticoid receptor (Homo sapiens, UniProt P04150); test: Binding affinity to human recombinant glucocorticoid receptor expressed in baculovirus infected Sf9 cells
T1 sequence (P04150 whole entry): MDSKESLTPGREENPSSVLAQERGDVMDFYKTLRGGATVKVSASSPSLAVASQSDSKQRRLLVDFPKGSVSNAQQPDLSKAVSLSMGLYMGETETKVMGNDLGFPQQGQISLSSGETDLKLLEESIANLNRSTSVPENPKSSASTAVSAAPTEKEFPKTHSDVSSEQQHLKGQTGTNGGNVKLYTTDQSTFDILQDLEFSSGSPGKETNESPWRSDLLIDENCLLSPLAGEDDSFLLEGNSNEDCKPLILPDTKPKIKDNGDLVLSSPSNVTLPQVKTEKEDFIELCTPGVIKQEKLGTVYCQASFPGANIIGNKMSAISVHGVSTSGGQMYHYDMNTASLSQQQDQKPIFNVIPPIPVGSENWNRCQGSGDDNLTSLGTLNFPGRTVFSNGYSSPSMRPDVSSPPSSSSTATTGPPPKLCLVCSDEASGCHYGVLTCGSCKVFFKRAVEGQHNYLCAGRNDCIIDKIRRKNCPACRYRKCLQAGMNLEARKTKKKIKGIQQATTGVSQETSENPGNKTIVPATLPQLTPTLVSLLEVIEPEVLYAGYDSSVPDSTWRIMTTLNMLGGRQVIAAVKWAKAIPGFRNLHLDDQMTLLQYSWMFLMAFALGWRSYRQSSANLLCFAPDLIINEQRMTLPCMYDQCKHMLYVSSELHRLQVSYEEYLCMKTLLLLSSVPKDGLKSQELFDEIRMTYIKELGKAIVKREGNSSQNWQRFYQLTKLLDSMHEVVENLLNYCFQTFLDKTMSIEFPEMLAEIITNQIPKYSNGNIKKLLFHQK

Progesterone receptor = molecular target: T2, Progesterone receptor (Homo sapiens, UniProt P06401); test: Binding affinity to human recombinant progesterone receptor expressed in baculovirus infected Sf9 cells
T2 sequence (P06401 whole entry): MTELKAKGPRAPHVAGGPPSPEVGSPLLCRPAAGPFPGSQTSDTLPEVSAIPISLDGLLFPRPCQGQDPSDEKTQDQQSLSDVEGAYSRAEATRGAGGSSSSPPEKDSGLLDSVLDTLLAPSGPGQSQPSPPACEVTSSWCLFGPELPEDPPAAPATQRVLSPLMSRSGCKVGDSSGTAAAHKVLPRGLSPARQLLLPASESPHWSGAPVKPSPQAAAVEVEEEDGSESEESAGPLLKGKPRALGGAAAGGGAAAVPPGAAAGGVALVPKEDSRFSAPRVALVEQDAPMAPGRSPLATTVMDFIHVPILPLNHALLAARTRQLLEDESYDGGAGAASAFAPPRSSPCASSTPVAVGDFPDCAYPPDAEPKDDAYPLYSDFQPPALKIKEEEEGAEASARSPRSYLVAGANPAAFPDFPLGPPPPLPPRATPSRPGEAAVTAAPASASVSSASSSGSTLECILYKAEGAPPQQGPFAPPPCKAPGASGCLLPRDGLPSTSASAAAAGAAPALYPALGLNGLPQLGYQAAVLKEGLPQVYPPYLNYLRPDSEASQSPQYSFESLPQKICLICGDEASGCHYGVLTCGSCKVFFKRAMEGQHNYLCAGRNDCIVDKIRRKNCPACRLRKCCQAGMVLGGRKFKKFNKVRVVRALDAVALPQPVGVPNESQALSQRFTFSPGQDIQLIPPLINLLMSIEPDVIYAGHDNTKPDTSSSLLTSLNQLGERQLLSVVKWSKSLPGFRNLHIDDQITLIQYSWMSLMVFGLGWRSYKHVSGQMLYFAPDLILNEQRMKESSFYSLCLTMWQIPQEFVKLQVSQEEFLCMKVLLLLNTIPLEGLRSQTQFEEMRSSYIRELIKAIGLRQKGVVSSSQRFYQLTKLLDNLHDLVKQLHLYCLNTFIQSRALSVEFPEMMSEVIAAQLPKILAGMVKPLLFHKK
Procedure, shortened: (§1)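 Extracts of Sf9 cells infected with recombinant baculovirus encoding the human receptor served as receptor source for competitive binding. Run in duplicate; pIC50 derived, value error stated as 0.2.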

Androgen receptor = molecular target: T3, Androgen receptor (Homo sapiens, UniProt P10275); test: Binding affinity to human recombinant androgen receptor expressed in baculovirus infected Sf9 cells
T3 sequence (P10275 whole entry): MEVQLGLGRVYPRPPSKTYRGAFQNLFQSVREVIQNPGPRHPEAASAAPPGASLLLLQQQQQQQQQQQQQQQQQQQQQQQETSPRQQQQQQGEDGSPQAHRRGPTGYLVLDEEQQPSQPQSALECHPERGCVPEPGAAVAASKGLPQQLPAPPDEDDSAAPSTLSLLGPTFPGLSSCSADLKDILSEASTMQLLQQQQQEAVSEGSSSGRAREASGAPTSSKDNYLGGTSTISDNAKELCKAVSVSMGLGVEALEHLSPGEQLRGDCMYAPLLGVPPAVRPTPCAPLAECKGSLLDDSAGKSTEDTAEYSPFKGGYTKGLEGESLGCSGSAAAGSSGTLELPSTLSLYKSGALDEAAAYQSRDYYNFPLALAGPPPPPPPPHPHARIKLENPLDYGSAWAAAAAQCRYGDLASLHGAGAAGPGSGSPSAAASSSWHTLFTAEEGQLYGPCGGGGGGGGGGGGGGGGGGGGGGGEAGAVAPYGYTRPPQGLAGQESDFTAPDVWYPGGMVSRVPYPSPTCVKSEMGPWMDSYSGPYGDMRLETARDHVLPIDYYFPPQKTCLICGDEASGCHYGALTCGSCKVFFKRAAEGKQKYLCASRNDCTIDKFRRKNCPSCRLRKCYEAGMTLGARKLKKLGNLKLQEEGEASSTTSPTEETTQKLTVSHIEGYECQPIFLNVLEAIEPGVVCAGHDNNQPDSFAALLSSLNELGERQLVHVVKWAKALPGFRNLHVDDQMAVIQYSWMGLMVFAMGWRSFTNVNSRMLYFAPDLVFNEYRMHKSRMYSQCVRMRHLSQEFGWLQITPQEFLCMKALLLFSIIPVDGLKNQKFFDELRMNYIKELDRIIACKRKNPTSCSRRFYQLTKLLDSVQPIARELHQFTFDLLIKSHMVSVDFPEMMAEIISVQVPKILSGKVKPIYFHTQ

[2] = molecular target: T4, Mineralocorticoid receptor (Homo sapiens, UniProt P08235); test: Binding affinity to human recombinant mineralocorticoid receptor expressed in baculovirus infected Sf9 cells; procedure, shortened: as §1
T4 sequence (P08235 whole entry): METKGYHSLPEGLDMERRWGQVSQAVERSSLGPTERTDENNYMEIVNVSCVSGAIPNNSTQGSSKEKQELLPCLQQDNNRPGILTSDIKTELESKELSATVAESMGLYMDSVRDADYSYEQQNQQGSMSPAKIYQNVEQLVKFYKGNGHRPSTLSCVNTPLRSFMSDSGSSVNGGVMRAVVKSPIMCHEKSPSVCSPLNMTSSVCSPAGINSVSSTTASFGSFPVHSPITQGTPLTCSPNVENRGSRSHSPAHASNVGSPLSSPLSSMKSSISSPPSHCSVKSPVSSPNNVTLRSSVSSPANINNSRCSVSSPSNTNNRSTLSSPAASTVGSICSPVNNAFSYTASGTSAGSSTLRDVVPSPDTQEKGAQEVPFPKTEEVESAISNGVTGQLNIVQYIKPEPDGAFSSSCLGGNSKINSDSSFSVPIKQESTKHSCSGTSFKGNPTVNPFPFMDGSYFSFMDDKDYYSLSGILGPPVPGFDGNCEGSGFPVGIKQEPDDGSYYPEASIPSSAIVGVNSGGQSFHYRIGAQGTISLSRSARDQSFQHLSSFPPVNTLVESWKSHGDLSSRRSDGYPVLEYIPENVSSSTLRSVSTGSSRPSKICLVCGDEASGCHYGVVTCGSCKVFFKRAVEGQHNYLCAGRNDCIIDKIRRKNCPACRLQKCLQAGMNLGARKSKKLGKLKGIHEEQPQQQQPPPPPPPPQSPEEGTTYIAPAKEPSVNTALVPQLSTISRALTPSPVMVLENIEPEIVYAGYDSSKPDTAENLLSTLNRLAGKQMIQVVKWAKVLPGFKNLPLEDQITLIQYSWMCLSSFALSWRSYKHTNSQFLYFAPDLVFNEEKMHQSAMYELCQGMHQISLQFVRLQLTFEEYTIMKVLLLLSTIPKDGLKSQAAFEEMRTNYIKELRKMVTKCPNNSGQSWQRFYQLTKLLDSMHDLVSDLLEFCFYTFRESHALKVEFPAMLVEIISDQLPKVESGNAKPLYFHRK

Glucocorticoid receptor [3] = molecular target: T1, Glucocorticoid receptor; test: Transrepression activity at glucocorticoid receptor-mediated antiinflammatory activity in human HeLa cells assessed as inhibition of TPA-induced collagenase promoter activity by luciferase reporter gene assay; type: cell-based
Glucocorticoid receptor [4] = molecular target: T1, Glucocorticoid receptor; test: Transrepression activity at glucocorticoid receptor-mediated antiinflammatory activity in human THP1 cells assessed as inhibition of LPS-induced IL-8 production; type: cell-based, THP-1
Glucocorticoid receptor [5] = molecular target: T1, Glucocorticoid receptor; test: Transactivation activity at glucocorticoid receptor in human HeLa cells assessed as induction of MMTV promoter activity by luciferase reporter gene assay; type: cell-based

Structure (SMILES) | IC50 (Glucocorticoid receptor [1]) | IC50 (Progesterone receptor) | IC50 (Androgen receptor) | IC50 [2] | IC50 (Glucocorticoid receptor [3]) | IC50 (Glucocorticoid receptor [4]) | EC50 (Glucocorticoid receptor [5])
COc1ccc(F)cc1C(C)(C)CC(O)(C(=O)Nc1ccc2c(=O)onc(C)c2c1)C(F)(F)F (stereo not drawn) | 1 nM | 12.6 nM | 501 nM | 7.94 nM |  |  | 
Cc1noc(=O)c2ccc(NC(=O)C(O)(CC(C)(C)c3cc(F)ccc3O)C(F)(F)F)cc12 (stereo not drawn) | 3.16 nM | 7.94 nM | 158 nM | 1.26 nM | 10 nM | 50.1 nM | 25.1 nM
CC(C)(CC(O)(CNc1cccc2ncccc12)C(F)(F)F)c1cc(F)ccc1O (stereo not drawn) | 1 nM | > 1000 nM | > 1000 nM | > 1000 nM | 6.31 nM | 20 nM | 79.4 nM
Cc1noc(=O)c2ccc(NC(=O)C(O)(CC(C)(C)c3cccc4c3OCC4)C(F)(F)F)cc12 (stereo not drawn) |  |  | 631 nM | 79.4 nM |  |  | 
COc1ccc(F)cc1C(C)(C)CC(O)(CNc1cccc2ncccc12)C(F)(F)F (stereo not drawn) | 20 nM | 1000 nM | > 1000 nM | > 1000 nM |  | 25.1 nM | 
COc1ccc(F)cc1C(C)(C)CC(O)(CNc1cccc2ccccc12)C(F)(F)F (stereo not drawn) | > 1000 nM | > 1000 nM | > 1000 nM | > 1000 nM |  |  | 
CC(C)(CC(O)(CNc1cccc2ccccc12)C(F)(F)F)c1cc(F)ccc1O (stereo not drawn) | 15.8 nM | > 1000 nM | > 1000 nM | > 1000 nM |  | > 1000 nM | 
C[C@@H]1C[C@H]2[C@@H]3CCC4=CC(=O)C=C[C@]4(C)[C@@]3(F)[C@@H](O)C[C@]2(C)[C@@]1(O)C(=O)CO [DEXAMETHASONE] |  | > 1000 nM |  |  |  |  | 
COc1ccc(F)cc1C(C)(C)CC(O)(CNc1ccc2c(=O)onc(C)c2c1)C(F)(F)F (stereo not drawn) | 10 nM | 15.8 nM | > 1000 nM | > 1000 nM |  |  | 
COc1ccc(F)cc1C(C)(C)CC(O)(CNc1cccc2nc(C)ccc12)C(F)(F)F (stereo not drawn) | 0.631 nM | > 1000 nM | > 1000 nM | > 1000 nM | 2 nM | 25.1 nM | 25.1 nM
Cc1ccc2c(NCC(O)(CC(C)(C)c3cc(F)ccc3O)C(F)(F)F)cccc2n1 (stereo not drawn) | 6.31 nM | > 1000 nM | > 1000 nM | > 1000 nM | 3.16 nM | 5.01 nM | 12.6 nM
